Test results from ChEMBL document CHEMBL1687889, “Antitumor agents. 284. New desmosdumotin B analogues with bicyclic B-ring as cytotoxic and antitubulin agents” (J Med Chem, 2011).
Calls of active or inactive are those of the source. The rule behind the calls is not given here.

Key:
[1] = test system: HepG2; assay: Antiproliferative activity against human HepG2 cells at 20 ug/ml after 3 days by sulforhodamine B assay; assay type: functional, cell-based
[2] = test system: MCF7; assay: Antiproliferative activity against human MCF7 cells at 20 ug/ml after 3 days by sulforhodamine B assay; assay type: functional, cell-based
[3] = test system: HCT-8; assay: Antiproliferative activity against human HCT8 cells at 20 ug/ml after 3 days by sulforhodamine B assay; assay type: functional, cell-based
[4] = Inhibition of tubulin assembly after 20 mins by turbidimetric assay
Procedure, shortened: (§1)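 Turbidimetry at 350 nm. 10 μM (1.0 mg/mL) tubulin preincubated with compound for 15 min at 30 °C without GTP, then chilled, and 0.4 mM GTP added. Turbidity followed for 20 min at 30 °C after a temperature jump from 0 °C. IC50 is the concentration halving the turbidity increase relative to control.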

[5] = test system: KB; assay: Antiproliferative activity against human KB cells at 20 ug/ml after 3 days by sulforhodamine B assay; assay type: functional, cell-based
[6] = Antiproliferative activity against human KBVIN cells after 3 days by sulforhodamine B assay; assay type: functional; conditions: 72 h
Procedure, shortened: (§2)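 Cells grown in RPMI-1640 with 25 mM HEPES, 0.25% sodium bicarbonate, 10% FBS and 100 μg/mL kanamycin. Exposed to compound for 3 days, with at most 0.5% v/v DMSO. Attached cells fixed in cold 50% TCA, stained with 0.4% sulforhodamine B, and the bound dye solubilized. A562 read. GI50 is the concentration giving a 50% absorbance drop versus untreated cells.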

[7] = test system: PC-3; assay: Antiproliferative activity against human PC3 cells at 20 ug/ml after 3 days by sulforhodamine B assay; assay type: functional, cell-based
[8] = test system: A549; assay: Antiproliferative activity against human A549 cells at 20 ug/ml after 3 days by sulforhodamine B assay; assay type: functional, cell-based
[9] = Binding affinity to tubulin at 40 uM
[10] = test system: HepG2; assay: Antiproliferative activity against human HepG2 cells after 3 days by sulforhodamine B assay; assay type: functional; conditions: HepG2, 72 h
Procedure, shortened: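 Sulforhodamine B assay over 3 days in culture, with at most 0.5% v/v DMSO. Attached cells fixed in cold 50% TCA, stained with 0.4% SRB, and the dye solubilized. Absorbance read at 562 nm. GI50 is the concentration causing a 50% fall in absorbance relative to untreated cells.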

[11] = test system: DU-145; assay: Antiproliferative activity against human DU145 cells after 3 days by sulforhodamine B assay; assay type: functional; conditions: DU-145, 72 h
[12] = Displacement of [3H]colchicine from tubulin at 5 uM for 10 mins
Procedure, shortened: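 1.0 μM tubulin incubated with 5.0 μM [3H]colchicine and 5.0 μM inhibitor for 10 min at 37 °C, when control samples reach about 40–60% of maximal colchicine binding. Result given as percent inhibition of colchicine binding.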

[13] = test system: KB; assay: Antiproliferative activity against human KB cells after 3 days by sulforhodamine B assay; assay type: functional; conditions: 72 h; procedure, shortened: as §2
[14] = test system: PC-3; assay: Antiproliferative activity against human PC3 cells after 3 days by sulforhodamine B assay; assay type: functional; conditions: PC-3, 72 h
[15] = test system: A549; assay: Antiproliferative activity against human A549 cells after 3 days by sulforhodamine B assay; assay type: functional; conditions: A549, 72 h; procedure, shortened: as §2
[16] = test system: HCT-8; assay: Antiproliferative activity against human HCT8 cells after 3 days by sulforhodamine B assay; assay type: functional; conditions: HCT-8, 72 h; procedure, shortened: as §2
[17] = test system: KBVIN; assay: Antiproliferative activity against human KBVIN cells at 20 ug/ml after 3 days by sulforhodamine B assay; assay type: functional, cell-based
[18] = Partial inhibition of tubulin assembly after 20 mins at 4 uM by turbidimetric assay; procedure, shortened: as §1
[19] = test system: MCF7; assay: Antiproliferative activity against human MCF7 cells after 3 days by sulforhodamine B assay; assay type: functional; conditions: MCF7, 72 h
[20] = test system: A549; assay: Inhibition of spindle formation in human A549 cells after 24 hs by DAPI staining; assay type: functional, cell-based
Procedure, shortened: (§3)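 A549 cells held in chamber slides 12 h, then exposed to compound (0.1 nM) or DMSO for 24 h at 37 °C; fixed in 4% paraformaldehyde/PBS, permeabilized with 0.5% Triton X-100, stained with anti-α-tubulin monoclonal plus FITC secondary and DAPI for nuclei; microtubules and mitotic spindles scored by fluorescence microscopy. Comparators: colchicine 100 nM, paclitaxel 1.5 nM, doxorubicin 500 nM.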

[21] = test system: A549; assay: Inhibition of microtubule polymerization in human A549 cells after 24 hs by immunofluorescence staining; assay type: cell-based; procedure, shortened: as §3

Structure (SMILES): CCC1=C(O)c2c(oc(-c3ccccc3)cc2=O)C(CC)(CC)C1=O [6,8,8-TRIETHYL DESMOSDUMOTIN B]
- Activity [1]: inactive
- Activity [2]: inactive
- Activity [3]: inactive
- IC50 [4]: Not Active
- Activity [5]: inactive
- GI50 [6]: 1070 nM
- Activity [7]: inactive
- Activity [8]: inactive
- Activity [9]: inactive

Structure (SMILES): CCC1=C(O)c2c(oc(-c3c(C)sc4ccccc34)cc2=O)C(CC)(CC)C1=O
- GI50 [10]: 2030 nM
- GI50 [11]: 3920 nM
- inhibition [12]: 38%
- IC50 ([4]; read-out: IC50): 3400 nM
- GI50 [13]: 610 nM
- GI50 [6]: 760 nM
- GI50 [14]: 90700 nM
- GI50 [15]: 1350 nM
- GI50 [16]: 2700 nM

Structure (SMILES): CCC1=C(O)c2c(oc(-c3c(O)ccc4sccc34)cc2=O)C(CC)(CC)C1=O
- GI50 [10]: 1020 nM
- GI50 [11]: 1120 nM
- inhibition [12]: 52%
- IC50 ([4]; read-out: IC50): 3400 nM
- GI50 [13]: 760 nM
- GI50 [6]: 780 nM
- GI50 [14]: 21500 nM
- GI50 [15]: 3170 nM
- GI50 [16]: 3660 nM

Structure (SMILES): CCC1=C(O)c2c(oc(-c3ccc4c(c3)c3ccccc3n4CC)cc2=O)C(CC)(CC)C1=O
- Activity [1]: inactive
- Activity [2]: inactive
- Activity [3]: inactive
- Activity [5]: inactive
- Activity [7]: inactive
- Activity [8]: inactive
- Activity [17]: inactive

Structure (SMILES): CC1=C(O)C(C)(C)c2oc(-c3ccccc3)cc(=O)c2C1=O [DESMOTUMOTIN B]
- Activity [1]: inactive
- Activity [2]: inactive
- Activity [3]: inactive
- Activity [5]: inactive
- GI50 [6]: 13500 nM
- Activity [7]: inactive
- Activity [8]: inactive

Structure (SMILES): CCC1=C(O)c2c(oc(-c3c4ccccc4cc4ccccc34)cc2=O)C(CC)(CC)C1=O
- Activity [1]: inactive
- Activity [2]: inactive
- Activity [3]: inactive
- Activity [5]: inactive
- Activity [7]: inactive
- Activity [8]: inactive
- Activity [17]: inactive

Structure (SMILES): CCC1=C(O)c2c(oc(-c3ccc4ccccc4c3)cc2=O)C(CC)(CC)C1=O
- GI50 [10]: 1550 nM
- inhibition [18]: Active
- inhibition [12]: 29%
- GI50 [19]: 1420 nM
- GI50 [13]: 1030 nM
- GI50 [6]: 1160 nM
- GI50 [14]: 2580 nM
- GI50 [15]: 1160 nM
- GI50 [16]: 1290 nM

Structure (SMILES): CCC1=C(O)c2c(oc(-c3c(OC)c(OC)cc4ccccc34)cc2=O)C(CC)(CC)C1=O
- Activity [3]: inactive
- Activity [5]: inactive
- GI50 [6]: 35700 nM
- Activity [8]: inactive

Structure (SMILES): CCC1=C(O)c2c(oc(-c3cccc4ccccc34)c(Br)c2=O)C(CC)(CC)C1=O
- Activity [1]: inactive
- GI50 [19]: 24600 nM
- GI50 [13]: 6410 nM
- GI50 [6]: 12000 nM
- Activity [7]: inactive
- GI50 [15]: 25600 nM
- GI50 [16]: 13900 nM

Structure (SMILES): COc1cc2c(c(OC)c1OC)-c1ccc(OC)c(=O)cc1[C@@H](NC(C)=O)CC2
- inhibition [20]: Active
- inhibition [21]: Active

Structure (SMILES): CCC1=C(O)c2c(oc(-c3csc4ccccc34)cc2=O)C(CC)(CC)C1=O
- GI50 [10]: 130 nM
- inhibition [12]: 78%
- GI50 [19]: 110 nM
- IC50 ([4]; read-out: IC50): 2000 nM
- inhibition [20]: Active
- GI50 [13]: 80 nM
- GI50 [6]: 70 nM
- GI50 [14]: 160 nM
- GI50 [15]: 60 nM
- GI50 [16]: 130 nM
- inhibition [21]: Active

Structure (SMILES): CCC1=C(O)c2c(oc(-c3cccc4c3oc3ccccc34)cc2=O)C(CC)(CC)C1=O
- Activity [1]: inactive
- Activity [2]: inactive
- Activity [3]: inactive
- Activity [5]: inactive
- Activity [7]: inactive
- Activity [8]: inactive
- Activity [17]: inactive

Structure (SMILES): CCC1=C(O)c2c(oc(-c3ccc(OC)c4ccc(OC)cc34)cc2=O)C(CC)(CC)C1=O
- Activity [1]: inactive
- Activity [2]: inactive
- Activity [3]: inactive
- Activity [5]: inactive
- Activity [7]: inactive
- Activity [8]: inactive
- Activity [17]: inactive
